Measurements taken from ChEMBL document CHEMBL4428123, “Synthesis of phenylpiperazine derivatives of 1,4-benzodioxan as selective COX-2 inhibitors and anti-inflammatory agents” (Bioorg Med Chem, 2016).

Tests used:
[1] = system: Rattus norvegicus; assay: Anti-inflammatory activity in rat assessed as inhibition of carrageenan-induced paw edema at 10 mg/kg, po administered 30 mins before carrageenan challenge measured after 5 hrs relative to control; format: functional
Outline: (§1)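 Male rats were dosed orally with agents suspended in 0.5% Na CMC, 30 min before 0.1 mL of 1% (w/v) carrageenan was injected into the right hind paw. Thickness of both paws was measured 1, 3 and 5 h after injection. Activity was calculated as percent decrease in edema thickness relative to the carrageenan-induced edema. Data given as mean ± SD with non-parametric comparison, P < 0.05.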

[2] = system: Rattus norvegicus; assay: Anti-inflammatory activity in rat assessed as inhibition of carrageenan-induced paw edema at 10 mg/kg, po administered 30 mins before carrageenan challenge measured after 3 hrs relative to control; format: functional; outline: as §1
[3] = system: Rattus norvegicus; assay: Anti-inflammatory activity in rat assessed as inhibition of carrageenan-induced paw edema at 10 mg/kg, po administered 30 mins before carrageenan challenge measured after 1 hr relative to control; format: functional; outline: as §1
[4] = system: Rattus norvegicus; assay: Anti-inflammatory activity in rat assessed as inhibition of carrageenan-induced paw edema at 20 mg/kg, po administered 30 mins before carrageenan challenge measured after 1 hr relative to control; format: functional; outline: as §1
[5] = system: Rattus norvegicus; assay: Anti-inflammatory activity in rat assessed as inhibition of carrageenan-induced paw edema at 20 mg/kg, po administered 30 mins before carrageenan challenge measured after 3 hrs relative to control; format: functional; outline: as §1
[6] = system: Rattus norvegicus; assay: Anti-inflammatory activity in rat assessed as inhibition of carrageenan-induced paw edema at 20 mg/kg, po administered 30 mins before carrageenan challenge measured after 5 hrs relative to control; format: functional; outline: as §1
[7] = system: Rattus norvegicus; assay: Anti-inflammatory activity in rat assessed as inhibition of carrageenan-induced paw edema at 5 mg/kg, po administered 30 mins before carrageenan challenge measured after 1 hr relative to control; format: functional; outline: as §1
[8] = system: Rattus norvegicus; assay: Anti-inflammatory activity in rat assessed as inhibition of carrageenan-induced paw edema at 5 mg/kg, po administered 30 mins before carrageenan challenge measured after 3 hrs relative to control; format: functional; outline: as §1
[9] = system: Rattus norvegicus; assay: Anti-inflammatory activity in rat assessed as inhibition of carrageenan-induced paw edema at 5 mg/kg, po administered 30 mins before carrageenan challenge measured after 5 hrs relative to control; format: functional; outline: as §1
[10] = system: Rattus norvegicus; assay: Anti-inflammatory activity in po dosed rat assessed as inhibition of carrageenan-induced paw edema administered 30 mins before carrageenan challenge measured after 1 to 5 hrs; format: functional, organism-based; outline: as §1
[11] = system: Rattus norvegicus; assay: Analgesic activity in rat assessed as pain threshold time at 10 mg/kg, po measured at 0.5 hr post dose by hot plate method (reference value: 19.1 to 21.2 sec); format: functional
[12] = system: Rattus norvegicus; assay: Analgesic activity in rat assessed as pain threshold time at 10 mg/kg, po measured at 1 hr post dose by hot plate method (reference value: 19.1 to 21.2 sec); format: functional
[13] = system: Rattus norvegicus; assay: Analgesic activity in rat assessed as pain threshold time at 10 mg/kg, po measured at 1.5 hrs post dose by hot plate method (reference value: 19.1 to 21.2 sec); format: functional
[14] = Ulcerogenecity in rat carrageenan-induced inflammation model assessed as stomach mucosal damage by measuring lesions at 5 to 20 mg/kg, po administered 30 mins before carrageenan challenge measured after 1 to 5 hrs by macroscopic analysis; format: ADME, organism-based; details: in vivo
[15] = biological target: T1, Prostaglandin G/H synthase 1 (Ovis aries, UniProt P05979); assay: Inhibition of ovine COX1 by enzyme immunoassay
T1 sequence (P05979 whole entry): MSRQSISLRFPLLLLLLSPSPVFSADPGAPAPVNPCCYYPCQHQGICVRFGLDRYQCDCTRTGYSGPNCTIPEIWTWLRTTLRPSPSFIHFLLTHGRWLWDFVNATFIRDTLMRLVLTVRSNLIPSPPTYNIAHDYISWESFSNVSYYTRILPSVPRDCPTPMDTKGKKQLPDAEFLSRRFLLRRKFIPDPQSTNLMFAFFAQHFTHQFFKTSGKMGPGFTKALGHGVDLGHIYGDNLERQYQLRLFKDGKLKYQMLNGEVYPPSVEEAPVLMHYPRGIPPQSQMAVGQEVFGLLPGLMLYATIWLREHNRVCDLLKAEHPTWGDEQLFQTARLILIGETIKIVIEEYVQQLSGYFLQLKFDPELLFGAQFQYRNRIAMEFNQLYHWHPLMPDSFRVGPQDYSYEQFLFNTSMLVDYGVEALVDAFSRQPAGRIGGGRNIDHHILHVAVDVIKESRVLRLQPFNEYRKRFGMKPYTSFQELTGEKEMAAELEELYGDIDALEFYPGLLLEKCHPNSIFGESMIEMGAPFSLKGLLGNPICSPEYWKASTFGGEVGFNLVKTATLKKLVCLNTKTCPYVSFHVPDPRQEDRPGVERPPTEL

Structure (SMILES): c1ccc(N2CCN(Cc3ccc4c(c3)OCCO4)CC2)cc1
- inhibition in vivo at 10 mg/kg [1]: 25%
- inhibition in vivo at 10 mg/kg [2]: 35%
- inhibition in vivo at 10 mg/kg [3]: 28%

Structure (SMILES): c1ccc(N2CCN(Cc3ccc4c(c3)OCCO4)CC2)nc1
- inhibition in vivo at 10 mg/kg [1]: 35%
- inhibition in vivo at 10 mg/kg [2]: 55%
- inhibition in vivo at 10 mg/kg [3]: 40%

Structure (SMILES): FC(F)(F)c1cccc(N2CCN(Cc3ccc4c(c3)OCCO4)CC2)c1
- inhibition in vivo at 10 mg/kg [1]: 68%
- inhibition in vivo at 10 mg/kg [2]: 91 to 92%
- inhibition in vivo at 10 mg/kg [3]: 76 to 78%
- inhibition in vivo at 20 mg/kg [4]: 78%
- inhibition in vivo at 20 mg/kg [5]: 95%
- inhibition in vivo at 20 mg/kg [6]: 75%
- inhibition in vivo at 5 mg/kg [7]: 56%
- inhibition in vivo at 5 mg/kg [8]: 73%
- inhibition in vivo at 5 mg/kg [9]: 50%
- inhibition [10]: Dose-dependent effect
- Time [11]: 26.4 s
- Time [12]: 24.7 s
- Time [13]: 23.1 s
- Activity [14]: Non-Toxic
- IC50 [15]: 8.35 µM

Structure (SMILES): COc1cccc(N2CCN(Cc3ccc4c(c3)OCCO4)CC2)c1
- inhibition in vivo at 10 mg/kg [1]: 40%
- inhibition in vivo at 10 mg/kg [2]: 62%
- inhibition in vivo at 10 mg/kg [3]: 45%

Structure (SMILES): COc1ccc(N2CCN(Cc3ccc4c(c3)OCCO4)CC2)cc1
- inhibition in vivo at 10 mg/kg [1]: 63%
- inhibition in vivo at 10 mg/kg [2]: 88%
- inhibition in vivo at 10 mg/kg [3]: 71%
- Time [11]: 24.6 s
- Time [12]: 23.3 s
- Time [13]: 22.3 s

Structure (SMILES): Cc1ccc(N2CCN(Cc3ccc4c(c3)OCCO4)CC2)c(C)c1
- inhibition in vivo at 10 mg/kg [1]: 11%
- inhibition in vivo at 10 mg/kg [2]: 28%
- inhibition in vivo at 10 mg/kg [3]: 16%

Structure (SMILES): O=[N+]([O-])c1ccc(N2CCN(Cc3ccc4c(c3)OCCO4)CC2)cc1
- inhibition in vivo at 10 mg/kg [1]: 65%
- inhibition in vivo at 10 mg/kg [2]: 79%
- inhibition in vivo at 10 mg/kg [3]: 68%
- Time [11]: 23.4 s
- Time [12]: 22.6 s
- Time [13]: 21.2 s

Structure (SMILES): O=C(O)Cc1ccccc1Nc1c(Cl)cccc1Cl [DICLOFENAC]
- inhibition in vivo at 10 mg/kg [1]: 50 to 52%
- inhibition in vivo at 10 mg/kg [2]: 79 to 80%
- inhibition in vivo at 10 mg/kg [3]: 41 to 42%
- Time [11]: 24.1 s
- Time [12]: 23.5 s
- Time [13]: 22.3 s

Structure (SMILES): Clc1cccc(N2CCN(Cc3ccc4c(c3)OCCO4)CC2)c1Cl
- inhibition in vivo at 10 mg/kg [1]: 13%
- inhibition in vivo at 10 mg/kg [2]: 28%
- inhibition in vivo at 10 mg/kg [3]: 18%

Structure (SMILES): Fc1ccc(N2CCN(Cc3ccc4c(c3)OCCO4)CC2)cc1
- inhibition in vivo at 10 mg/kg [1]: 57%
- inhibition in vivo at 10 mg/kg [2]: 82%
- inhibition in vivo at 10 mg/kg [3]: 62%
- Time [11]: 21.5 s
- Time [12]: 20.7 s
- Time [13]: 19.9 s

Structure (SMILES): c1ccc(C(c2ccccc2)N2CCN(Cc3ccc4c(c3)OCCO4)CC2)cc1
- inhibition in vivo at 10 mg/kg [1]: 19%
- inhibition in vivo at 10 mg/kg [2]: 27%
- inhibition in vivo at 10 mg/kg [3]: 15%

Structure (SMILES): Clc1cccc(N2CCN(Cc3ccc4c(c3)OCCO4)CC2)c1
- inhibition in vivo at 10 mg/kg [1]: 24%
- inhibition in vivo at 10 mg/kg [2]: 37%
- inhibition in vivo at 10 mg/kg [3]: 31%
